The values below come from ChEMBL document CHEMBL5034006, “Lead Optimization of 3,5-Disubstituted-7-Azaindoles for the Treatment of Human African Trypanosomiasis” (J Med Chem, 2021).

For orientation: Cmax means the peak of the concentration-time curve. As usually defined, the Tmax is the time at which the peak concentration occurs.

One data set can be described thus: Intrinsic clearance in human liver microsomes assessed per mg protein by LC-MS/MS analysis. Type of data set: ADME, Microsome.
Conditions: not given
A general note: Liver microsomes are vesicles of endoplasmic reticulum, rich in cytochrome P450 enzymes.
Consider `Cn1cc(-c2cnc3[nH]cc(-c4ccc(C(=O)O)cc4)c3c2)cn1`, for which the CLint was under 3 µL/min/mg.
Same read-out and setting: with `Cn1cc(-c2cnc3[nH]ccc3c2)cn1` the figure was over 300 µL/min/mg.
`Cn1cc(-c2ccc3[nH]cc(-c4cccc(C#N)c4)c3c2)cn1` displayed a CLint of 190 µL/min/mg.
Same read-out and setting: with `N#Cc1cccc(-c2c[nH]c3ncc(N4CCCC4)cc23)c1` the figure was 50 µL/min/mg; with `Cn1cc(-c2cnc3[nH]cc(-c4ccccc4C#N)c3c2)cn1`, 200 µL/min/mg; with `Cn1cc(-c2cnc3[nH]cc(-c4ccc(Cl)cc4)c3c2)cn1`, 57 µL/min/mg.
On to `Cn1cc(-c2cnc3[nH]cc(-c4ccc(C(N)=O)cc4)c3c2)cn1`, for which the CLint was determined as 14 µL/min/mg.
The compound `Cn1cc(-c2cnc3[nH]cc(-c4cccc(N)c4)c3c2)cn1` displayed a CLint of 290 µL/min/mg.
`Cn1cc(-c2cnc3[nH]cc(C4CCCNC4)c3c2)cn1` (configuration not stated): the CLint is under 3 µL/min/mg.
As to `Cn1cc(-c2c[nH]c3ncc(-c4cccc(C#N)c4)cc23)cn1`, the CLint amounted to 300 µL/min/mg.
Take `Cn1cc(-c2cnc3[nH]cc(-c4ccc(F)cc4)c3c2)cn1`: the CLint worked out at 130 µL/min/mg.
`Cn1cc(-c2cnc3[nH]cc(-c4cncc(C#N)c4)c3c2)cn1`: the CLint came out at 150 µL/min/mg.
In turn, `CS(=O)(=O)c1ccc(Nc2cnc3[nH]cc(-c4cccc(C#N)c4)c3c2)cc1` displayed a CLint of 33 µL/min/mg.
The same measure, in the same setting: with `Cn1cc(-c2cnc3[nH]cc(-c4ccnc(C#N)c4)c3c2)cn1` the figure was 190 µL/min/mg; with `Cn1cc(-c2cnc3occ(-c4cccc(C#N)c4)c3c2)cn1`, 130 µL/min/mg.
The same measure, in the same setting: with `N#Cc1cccc(-c2c[nH]c3ncc(-c4cnn(C5CCOCC5)c4)cc23)c1` the figure was 46 µL/min/mg; with `Cn1cc(-c2cnc3[nH]cc(-c4ccc(Cl)c(Cl)c4)c3c2)cn1`, 51 µL/min/mg.
Same read-out and setting: the figure for `N#Cc1cccc(-c2c[nH]c3ncc(N4CCCCC4)cc23)c1` is 300 µL/min/mg; for `Cc1nn(C)c(C)c1-c1cnc2[nH]cc(-c3cccc(C#N)c3)c2c1` it is 300 µL/min/mg.
On to `CN1CCN(c2cnc3[nH]cc(-c4cccc(C#N)c4)c3c2)CC1`, for which the CLint came to 44 µL/min/mg.
The compound `CN1CCCN(c2cnc3[nH]cc(-c4cccc(C#N)c4)c3c2)CC1` had a CLint of 82 µL/min/mg.
Take `Cn1cc(-c2cnc3[nH]cc(-c4ccc(C#N)cc4)c3c2)cn1`: the CLint turned out to be 51 µL/min/mg.
As for `Cn1cc(-c2cnc3[nH]cc(-c4cccnc4)c3c2)cn1`, the CLint stood at 90 µL/min/mg.
The same measure, in the same setting: with `COc1ccc(-c2c[nH]c3ncc(-c4cnn(C)c4)cc23)cc1` the figure was 180 µL/min/mg; with `Cn1cc(-c2cnc3[nH]cc(-c4ccc5nonc5c4)c3c2)cn1`, 88 µL/min/mg; with `Cc1ccc(-c2c[nH]c3ncc(-c4cnn(C)c4)cc23)cc1`, 130 µL/min/mg.
On the same count and under the same terms, the figure for `Cn1cc(-c2cnc3[nH]cc(C4CCN(C(=O)OC(C)(C)C)C4)c3c2)cn1` (configuration not stated) is 180 µL/min/mg; for `N#Cc1cccc(-c2c[nH]c3ncc(-c4ccncc4)cc23)c1` it is 160 µL/min/mg; for `Cc1c(-c2cnn(C)c2)cnc2[nH]cc(-c3cccc(C#N)c3)c12` it is 210 µL/min/mg.
Regarding `Cc1nn(C)cc1-c1cnc2[nH]cc(-c3cccc(C#N)c3)c2c1`, the CLint was determined as 250 µL/min/mg.
On to `Cn1cc(-c2cnc3[nH]cc(-c4ccc(F)c(F)c4)c3c2)cn1`, for which the CLint turned out to be 90 µL/min/mg.
The compound `Cn1cc(-c2cnc3[nH]cc(C4CCN(C(=O)OC(C)(C)C)CC4)c3c2)cn1` showed a CLint of 300 µL/min/mg.
Regarding `Cn1cc(-c2cnc3[nH]cc(-c4ccccc4)c3c2)cn1`, the CLint turned out to be 200 µL/min/mg.
The same measure, in the same setting: with `Cn1cc(-c2cnc3[nH]cc(-c4cccc(C#N)c4)c3c2)cn1` the figure was 190 µL/min/mg.
Turning to `Cn1cc(-c2cnc3[nH]cc(C4CCCN(C(=O)OC(C)(C)C)C4)c3c2)cn1` (configuration not stated), the CLint is over 300 µL/min/mg.
Turning to `Cn1cc(-c2cnc3[nH]cc(C4CCNC4)c3c2)cn1` (configuration not stated), the CLint is under 3 µL/min/mg.
Same read-out and setting: with `COc1cccc(-c2c[nH]c3ncc(-c4cnn(C)c4)cc23)c1` the figure was over 300 µL/min/mg; with `CN1CCC(n2cc(-c3cnc4[nH]cc(-c5cccc(C#N)c5)c4c3)cn2)CC1`, 17 µL/min/mg; with `Cc1ccc(S(=O)(=O)n2cc(-c3cccc(C#N)c3)c3cc(-c4cnn(C)c4)cnc32)cc1`, 15 µL/min/mg.
The compound `Cn1cc(-c2cnc3[nH]cc(-c4ccc(F)c(C#N)c4)c3c2)cn1` returned a CLint of 64 µL/min/mg.
As to `N#Cc1cccc(-c2c[nH]c3ncc(-c4cn[nH]c4)cc23)c1`, the CLint stood at 290 µL/min/mg.
Consider `CS(=O)(=O)c1ccc(-c2cnc3[nH]cc(-c4cccc(C#N)c4)c3c2)cc1`, for which the CLint is 30 µL/min/mg.
`Cn1cc(-c2cnc3[nH]cc(-c4ccc(O)cc4)c3c2)cn1` gave a CLint of 50 µL/min/mg.
Same read-out and setting: the figure for `Cn1cc(-c2cnc3c(c2)c(-c2cccc(C#N)c2)cn3C)cn1` is 180 µL/min/mg; for `Cn1cc(-c2cnc3[nH]cc(-c4cccc([N+](=O)[O-])c4)c3c2)cn1` it is 14 µL/min/mg; for `CC(C)(C)OC(=O)N1CCC(n2cc(-c3cnc4[nH]cc(-c5cccc(C#N)c5)c4c3)cn2)CC1` it is 91 µL/min/mg.
`CS(=O)(=O)N1CCN(c2cnc3[nH]cc(-c4cccc(C#N)c4)c3c2)CC1` returned a CLint of 32 µL/min/mg.
On to `c1nc2[nH]cc(C3CCCNC3)c2cc1-c1cnn(C2CCOCC2)c1` (configuration not stated), for which the CLint was under 3 µL/min/mg.
Same read-out and setting: the figure for `Cn1cc(-c2cnc3[nH]cc(-c4ccncc4)c3c2)cn1` is 39 µL/min/mg; for `c1cc(-c2c[nH]c3ncc(-c4cnn(C5CCOCC5)c4)cc23)ccn1` it is 29 µL/min/mg.
On the same count and under the same terms, with `N#Cc1cccc(-c2c[nH]c3ncc(-c4cncnc4)cc23)c1` the figure was 31 µL/min/mg; with `N#Cc1cccc(-c2c[nH]c3ncc(-c4cnn(C5CCNCC5)c4)cc23)c1`, under 3 µL/min/mg.
The compound `Cn1cc(Nc2cnc3[nH]cc(-c4cccc(C#N)c4)c3c2)cn1` yielded a CLint of 15 µL/min/mg.
`Cn1cc(-c2cnc3[nH]cc(-c4cccc(F)c4)c3c2)cn1` displayed a CLint of 110 µL/min/mg.
In turn, `CC(C)(C)OC(=O)N1CCN(c2cnc3[nH]cc(-c4cccc(C#N)c4)c3c2)CC1` yielded a CLint of 94 µL/min/mg.
In the case of `Cn1cc(-c2cnc3[nH]cc(-c4ccc5[nH]ccc5c4)c3c2)cn1`, the CLint stood at 300 µL/min/mg.
`N#Cc1cccc(-c2n[nH]c3ncc(-c4cnn(C5CCOCC5)c4)cc23)c1` gave a CLint of 42 µL/min/mg.
`Cn1cc(-c2cnc3[nH]cc(-c4ccccc4F)c3c2)cn1`: the CLint amounted to 150 µL/min/mg.
`Cn1cc(-c2cnc3[nH]cc(-c4cc(F)cc(C#N)c4)c3c2)cn1` gave a CLint of 91 µL/min/mg.
With `Cn1cc(-c2cnc3[nH]cc(C4CCNCC4)c3c2)cn1`, the CLint amounted to 3 µL/min/mg.

A further data set in a line: Intrinsic clearance in rat hepatocytes assessed per million cells by LC-MS/MS analysis. Type of data set: ADME, cell-based, Hepatocyte.
Conditions: not given
Turning to `N#Cc1cccc(-c2c[nH]c3ncc(-c4cnn(C5CCNCC5)c4)cc23)c1`, the CLH was found to be 19 µL/min.

A short description of a further data set: Half life in mouse plasma. Type of data set: ADME, cell-free.
Conditions: not given
Compound `N#Cc1cccc(-c2c[nH]c3ncc(-c4cnn(C5CCNCC5)c4)cc23)c1` displayed a t1/2 of over 2 h.

A short description of a further data set: Half life in mouse liver microsomes.
Conditions: not given
Type of data set: ADME, Microsome.
In the case of `N#Cc1cccc(-c2c[nH]c3ncc(-c4cnn(C5CCNCC5)c4)cc23)c1`, the t1/2 was 0.567 h.

A short description of another data set: Cmax in Balb/c mouse at 10 mg/kg, ip measured after 1 hr by LC-MS/MS analysis. To be noted: in vivo. Type of data set: ADME, organism-based. The arrangement: route intraperitoneal, dose 10 mg/kg, time 1 hrs. In outline: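 BALB/c mice (n=3) received a single 10 mg/kg intraperitoneal dose. Retro-orbital blood samples were taken at 0.083, 0.25, 0.5, 1, 2, 4, 8 and 24 h post-dose, and plasma levels were quantified by LC-MS-MS. Cmax is the mean of the three animals, read from the plasma concentration–time profile.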
Compound `N#Cc1cccc(-c2c[nH]c3ncc(-c4cnn(C5CCNCC5)c4)cc23)c1` returned a Cmax of 4413.3 ng/mL.

The nature of another data set: Tmax in Balb/c mouse at 10 mg/kg, ip by LC-MS/MS analysis. Type of data set: ADME, organism-based. The note with it: in vivo. In outline:
(§1)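 BALB/c mice, n=3, single 10 mg/kg intraperitoneal dose. Blood (50 μL) taken by retro-orbital bleed at 0.083, 0.25, 0.5, 1, 2, 4, 8 and 24 h post-dose. Plasma levels measured by LC-MS-MS. Brain and plasma levels from sparse sampling at 0.5 and 4 h; LLOQ 9.77 ng/mL.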
In the case of `N#Cc1cccc(-c2c[nH]c3ncc(-c4cnn(C5CCNCC5)c4)cc23)c1`, the time to peak (Tmax) amounted to 1 h.

A further data set can be described thus: Drug level in Balb/c mouse brain at 10 mg/kg, ip measured after 0.5 hrs by LC-MS/MS analysis. Type of data set: ADME, organism-based. To be noted: in vivo, BLD = below limit of detection. In outline: as §1
Turning to `N#Cc1cccc(-c2c[nH]c3ncc(-c4cnn(C5CCNCC5)c4)cc23)c1`, the Drug uptake result is listed as “Bld”.

Another data set can be described thus: Permeability in human Caco2 cells. To be noted: caco-2. Type of data set: ADME, cell-based.
With `N#Cc1cccc(-c2c[nH]c3ncc(-c4cnn(C5CCNCC5)c4)cc23)c1`, the permeability result is reported as “Permeable”.
